Source: ChEMBL document CHEMBL1134817, “Mixed kappa agonists and mu agonists/antagonists as potential pharmacotherapeutics for cocaine abuse: synthesis and opioid receptor binding affinity of N-substituted derivatives of morphinan” (Bioorg Med Chem Lett, 2001)

Legend:
[1] = biological target: Opioid receptors; mu & kappa (Homo sapiens) (UniProt P41145+P35372); assay: Selectivity ratio of kappa opioid receptor to that of mu opioid receptor in guinea pig brain membranes; type: cell membranes; details: Cavia porcellus; target entry is the homologue from another species
[2] = biological target: Mu-type opioid receptor (Cavia porcellus, UniProt P97266); assay: Binding affinity towards Opioid receptor mu 1 in guinea pig brain membranes using [3H]DAMGO as radioligand; type: cell membranes, Membrane
In short: (§1)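 Competitive displacement binding on guinea pig brain membranes. Each receptor was labelled with its own tritiated radioligand: [³H]DAMGO (μ agonist) for μ, [³H]naltrindole (δ antagonist) for δ, and [³H]U69593 (κ agonist) for κ. The method follows an earlier protocol.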

[3] = biological target: Opioid receptors; delta & kappa (Homo sapiens) (UniProt P41145+P41143); assay: Selectivity ratio of kappa opioid receptor to that of delta opioid receptor in guinea pig brain membranes; type: cell membranes; details: Cavia porcellus; target entry is the homologue from another species
[4] = biological target: T1, Kappa-type opioid receptor (Cavia porcellus, UniProt P41144); assay: Binding affinity towards guinea pig Opioid receptor kappa 1 using radioligand [3H]U-69593; in short: as §1
[5] = Binding affinity towards Opioid receptor delta 1 in guinea pig brain membranes using [3H]naltrindole as radioligand
[6] = biological target: T1, Kappa-type opioid receptor; assay: Binding affinity towards Opioid receptor kappa 1 in guinea pig brain membranes using [3H]U-69593 as radioligand; type: cell membranes, Membrane; in short: as §1

Sequence of Mu-type opioid receptor (P97266 whole entry): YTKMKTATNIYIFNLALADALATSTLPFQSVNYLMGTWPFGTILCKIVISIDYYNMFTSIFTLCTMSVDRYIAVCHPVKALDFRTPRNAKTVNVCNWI
T1 sequence (P41144 whole entry): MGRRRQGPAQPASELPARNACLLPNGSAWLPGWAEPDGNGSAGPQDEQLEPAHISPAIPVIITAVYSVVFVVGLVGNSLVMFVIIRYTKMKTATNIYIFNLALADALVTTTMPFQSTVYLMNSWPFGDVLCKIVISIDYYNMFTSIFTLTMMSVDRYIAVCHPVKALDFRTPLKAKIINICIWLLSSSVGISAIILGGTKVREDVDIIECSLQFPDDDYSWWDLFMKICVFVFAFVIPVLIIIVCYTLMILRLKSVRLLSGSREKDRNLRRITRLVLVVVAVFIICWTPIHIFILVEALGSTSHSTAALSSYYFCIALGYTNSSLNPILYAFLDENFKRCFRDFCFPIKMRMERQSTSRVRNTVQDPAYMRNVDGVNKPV
Sequence of Opioid receptors; mu & kappa (Homo sapiens) (P35372 whole entry, looked up): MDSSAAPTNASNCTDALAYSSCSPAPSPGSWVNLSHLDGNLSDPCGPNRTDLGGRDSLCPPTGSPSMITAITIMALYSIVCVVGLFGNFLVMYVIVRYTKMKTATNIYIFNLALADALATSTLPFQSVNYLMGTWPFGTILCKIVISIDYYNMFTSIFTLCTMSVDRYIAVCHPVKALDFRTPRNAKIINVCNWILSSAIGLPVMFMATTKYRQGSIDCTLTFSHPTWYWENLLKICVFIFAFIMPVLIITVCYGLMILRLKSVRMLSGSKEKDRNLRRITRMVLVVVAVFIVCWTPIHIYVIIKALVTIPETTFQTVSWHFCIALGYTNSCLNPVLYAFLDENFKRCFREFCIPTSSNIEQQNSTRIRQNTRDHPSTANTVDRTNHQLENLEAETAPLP
Sequence of Opioid receptors; mu & kappa (Homo sapiens) (P41145 whole entry, looked up): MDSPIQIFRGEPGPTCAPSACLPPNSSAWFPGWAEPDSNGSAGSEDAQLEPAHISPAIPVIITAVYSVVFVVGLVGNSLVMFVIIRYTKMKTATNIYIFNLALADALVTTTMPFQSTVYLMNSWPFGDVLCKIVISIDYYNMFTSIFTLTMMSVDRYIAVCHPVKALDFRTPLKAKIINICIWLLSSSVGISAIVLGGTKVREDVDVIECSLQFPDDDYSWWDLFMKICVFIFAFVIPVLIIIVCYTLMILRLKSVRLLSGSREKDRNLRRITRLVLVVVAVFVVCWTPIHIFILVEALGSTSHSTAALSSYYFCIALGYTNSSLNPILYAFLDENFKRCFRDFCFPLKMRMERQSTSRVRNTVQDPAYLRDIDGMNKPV
Sequence of Opioid receptors; delta & kappa (Homo sapiens) (P41143 whole entry, looked up): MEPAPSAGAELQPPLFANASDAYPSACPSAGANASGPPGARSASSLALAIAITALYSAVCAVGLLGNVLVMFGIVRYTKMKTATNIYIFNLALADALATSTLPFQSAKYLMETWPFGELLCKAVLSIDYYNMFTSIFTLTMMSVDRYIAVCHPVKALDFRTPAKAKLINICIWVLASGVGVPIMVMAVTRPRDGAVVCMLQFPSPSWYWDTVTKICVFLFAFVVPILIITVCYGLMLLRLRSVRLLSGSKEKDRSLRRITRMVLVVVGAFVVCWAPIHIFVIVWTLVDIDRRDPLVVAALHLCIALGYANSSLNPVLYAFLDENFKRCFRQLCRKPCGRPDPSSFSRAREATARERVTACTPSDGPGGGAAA
Sequence of Opioid receptors; delta & kappa (Homo sapiens) (P41145 whole entry, looked up): as the sequence (P41145 whole entry, looked up) above

## O=C(CCN1CC[C@]23CCCC[C@H]2[C@H]1Cc1cc(O)ccc13)c1ccccc1
[1]
  Selectivity: 0.04
[2]
  Ki: 0.43 nM
[3]
  Selectivity: 2
[4]
  Ki: 9.9 nM

## Oc1ccc2c(c1)[C@@]13CCCC[C@H]1[C@@H](C2)N(CC1CCC1)CC3 [BUTORPHAN]
[5]
  Ki: 1.3 nM
[1]
  Selectivity: 2
[3]
  Selectivity: 18
[6]
  Ki: 0.07 nM

## Oc1ccc2c(c1)C[C@@H]1[C@@H]3CCCC[C@]23CCN1CCCF
[1]
  Selectivity: 2
[2]
  Ki: 0.18 nM
[3]
  Selectivity: 10
[6]
  Ki: 0.083 nM

## Oc1ccc2c(c1)C[C@@H]1[C@@H]3CCCC[C@]23CCN1CCC(O)c1cccs1 (some centres undefined)
[1]
  Selectivity: 0.2
[2]
  Ki: 4.1 nM
[3]
  Selectivity: 4
[4]
  Ki: 25 nM

## Oc1ccc2c(c1)C[C@@H]1[C@@H]3CCCC[C@]23CCN1Cc1ccco1
[1]
  Selectivity: 4
[2]
  Ki: 0.54 nM
[3]
  Selectivity: 65
[4]
  Ki: 0.13 nM

## C#CCN1CC[C@]23CCCC[C@H]2[C@H]1Cc1ccc(O)cc13
[1]
  Selectivity: 1
[2]
  Ki: 0.0032 nM
[3]
  Selectivity: 210
[4]
  Ki: 0.003 nM

## O=C(CCN1CC[C@]23CCCC[C@H]2[C@H]1Cc1cc(O)ccc13)c1cccs1
[1]
  Selectivity: 0.06
[2]
  Ki: 0.27 nM
[3]
  Selectivity: 2
[4]
  Ki: 4.5 nM

## CCOCCN1CC[C@]23CCCC[C@H]2[C@H]1Cc1cc(O)ccc13
[1]
  Selectivity: 0.8
[2]
  Ki: 0.26 nM
[3]
  Selectivity: 16
[6]
  Ki: 0.33 nM

## Oc1ccc2c(c1)[C@@]13CCCC[C@H]1[C@@H](C2)N(CC1CC1)CC3 [CYCLORPHAN]
[5]
  Ki: 0.22 nM

## Oc1ccc2c(c1)C[C@@H]1[C@@H]3CCCCC23CCN1CC1CCCC1
[1]
  Selectivity: 5
[2]
  Ki: 0.96 nM
[3]
  Selectivity: 33
[6]
  Ki: 0.21 nM

## Oc1ccc2c(c1)C[C@@H]1[C@@H]3CCCC[C@]23CCN1CCOc1ccccc1
[1]
  Selectivity: 0.06
[2]
  Ki: 0.92 nM
[3]
  Selectivity: 2
[4]
  Ki: 15 nM

## Oc1ccc2c(c1)C[C@@H]1[C@@H]3CCCC[C@]23CCN1CCC(F)(F)F
[1]
  Selectivity: 2
[2]
  Ki: 2.3 nM
[3]
  Selectivity: 21
[4]
  Ki: 1.3 nM

## COCCN1CC[C@]23CCCC[C@H]2[C@H]1Cc1cc(O)ccc13
[1]
  Selectivity: 1
[2]
  Ki: 0.11 nM
[3]
  Selectivity: 6
[4]
  Ki: 0.094 nM

## CN1CC[C@]23CCCC[C@H]2[C@H]1Cc1ccc(O)cc13 [LEVORPHANOL]
[5]
  Ki: 4.2 nM
[1]
  Selectivity: 0.09
[3]
  Selectivity: 2

## N#CCCCN1CC[C@]23CCCC[C@H]2[C@H]1Cc1cc(O)ccc13
[1]
  Selectivity: 0.42
[2]
  Ki: 0.16 nM
[3]
  Selectivity: 8
[4]
  Ki: 0.38 nM

## N#CCCN1CC[C@]23CCCC[C@H]2[C@H]1Cc1cc(O)ccc13
[1]
  Selectivity: 1.4
[2]
  Ki: 0.33 nM
[3]
  Selectivity: 11
[4]
  Ki: 0.23 nM

## C=CCN1CC[C@]23CCCC[C@H]2[C@H]1Cc1cc(O)ccc13
[1]
  Selectivity: 2
[2]
  Ki: 0.34 nM
[3]
  Selectivity: 26
[4]
  Ki: 0.16 nM

## Oc1ccc2c(c1)C[C@@H]1[C@@H]3CCCC[C@]23CCN1CCC(O)c1ccco1 (some centres undefined)
[1]
  Selectivity: 0.35
[2]
  Ki: 4.2 nM
[3]
  Selectivity: 2
[4]
  Ki: 12 nM

## Oc1ccc2c(c1)C[C@@H]1[C@@H]3CCCC[C@]23CCN1CCc1ccccc1
[1]
  Selectivity: 0.092
[2]
  Ki: 0.12 nM
[3]
  Selectivity: 2
[4]
  Ki: 1.3 nM

## Oc1ccc2c(c1)C[C@@H]1[C@@H]3CCCC[C@]23CCN1Cc1ccccc1
[1]
  Selectivity: 11
[2]
  Ki: 20 nM
[3]
  Selectivity: 220
[4]
  Ki: 1.9 nM

## Oc1ccc2c(c1)C[C@@H]1[C@@H]3CCCC[C@]23CCN1CC=CI
[1]
  Selectivity: 0.6
[2]
  Ki: 0.42 nM
[3]
  Selectivity: 51
[4]
  Ki: 0.65 nM

## O=C(CCN1CC[C@]23CCCC[C@H]2[C@H]1Cc1cc(O)ccc13)c1ccco1
[1]
  Selectivity: 0.035
[2]
  Ki: 0.28 nM
[3]
  Selectivity: 5
[4]
  Ki: 7.9 nM

## Oc1ccc2c(c1)C[C@@H]1[C@@H]3CCCC[C@]23CCN1CCC(O)c1ccccc1 (some centres undefined)
[1]
  Selectivity: 0.4
[2]
  Ki: 21 nM
[3]
  Selectivity: 2
[4]
  Ki: 57 nM

## Oc1ccc2c(c1)C[C@@H]1[C@@H]3CCCCC23CCN1Cc1cccs1
[1]
  Selectivity: 5
[2]
  Ki: 1.5 nM
[3]
  Selectivity: 160
[4]
  Ki: 0.32 nM

## CC(C)CN1CC[C@]23CCCC[C@H]2[C@H]1Cc1cc(O)ccc13
[1]
  Selectivity: 3
[2]
  Ki: 0.54 nM
[3]
  Selectivity: 35
[6]
  Ki: 0.16 nM

## Oc1ccc2c(c1)C[C@@H]1[C@@H]3CCCCC23CCN1CC1CCCCC1
[1]
  Selectivity: 12
[2]
  Ki: 18 nM
[3]
  Selectivity: 46
[6]
  Ki: 1.5 nM

## Oc1ccc2c(c1)C[C@@H]1[C@@H]3CCCC[C@]23CCN1C/C=C/I
[1]
  Selectivity: 0.13
[2]
  Ki: 0.0048 nM
[3]
  Selectivity: 730
[4]
  Ki: 0.037 nM
